Results on eight molecules are retold here after ChEMBL document CHEMBL4118283, “Discovery of a novel 2-(1H-pyrazolo[3,4-b]pyridin-1-yl)thiazole derivative as an EP1 receptor antagonist and in vivo studies in a bone fracture model” (Bioorg Med Chem Lett, 2018).

For series [1], the target named is T1, Prostaglandin E2 receptor EP1 subtype (Homo sapiens, UniProt P34995).
T1 sequence (P34995 whole entry): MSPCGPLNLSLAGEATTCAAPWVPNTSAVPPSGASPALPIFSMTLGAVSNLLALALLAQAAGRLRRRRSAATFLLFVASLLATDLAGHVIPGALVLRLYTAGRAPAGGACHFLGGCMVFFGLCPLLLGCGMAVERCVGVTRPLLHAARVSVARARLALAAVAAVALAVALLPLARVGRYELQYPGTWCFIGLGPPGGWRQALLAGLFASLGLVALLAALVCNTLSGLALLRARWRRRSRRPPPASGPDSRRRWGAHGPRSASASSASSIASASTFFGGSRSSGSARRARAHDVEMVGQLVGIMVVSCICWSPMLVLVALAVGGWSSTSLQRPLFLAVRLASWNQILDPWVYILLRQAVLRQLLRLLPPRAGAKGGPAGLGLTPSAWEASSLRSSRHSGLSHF
The series is described as follows: Antagonist activity at EP1 receptor (unknown origin) by reporter gene assay. It is filed as functional. Background: In a reporter assay the amount or activity of a reporter protein is the signal.

Series [2] in a line: Permeability in MDCK cells. The series is classed as ADME, cell-based, Canis lupus familiaris. The note with it: dog, read-out: permeability.
Series [3] is described as follows: Intrinsic clearance in rat. It is filed as ADME, organism-based. Particulars: in vivo.
Series [4] in a line: Intrinsic clearance in human. It is filed as ADME, organism-based. Particulars: in vivo.
Series [5] concerns the target T2, Prostaglandin E2 receptor EP1 subtype (Homo sapiens) (UniProt P34995).
T2 sequence (whole entry): T1 sequence (P34995 whole entry)
The series is described as follows: Antagonist activity at EP1 receptor (unknown origin) at 100 nM by reporter gene assay relative to control. It is filed as functional.

The test system of series [6] is Rattus norvegicus. The series is described as follows: AUC (0 to 8 hrs) in Sprague-Dawley rat at 10 to 100 mg/kg, po by LC-MS/MS analysis. The series is classed as ADME, organism-based. The note with it: in vivo. The method in brief: (§1)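 Single oral dose of 10, 30 or 100 mg/kg to 7-week-old female Sprague–Dawley rats (n = 3), vehicle 10% v/v DMSO, 5% v/v Cremophor EL, 85% v/v water. Subclavian-vein blood drawn at 0.5, 1, 2, 4, 8 and 24 h post dose; plasma separated by centrifugation and drug measured by LC-MS/MS.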

Series [7] in a line: Cmax in Sprague-Dawley rat at 10 to 100 mg/kg, po by LC-MS/MS analysis. It is filed as ADME, organism-based. Particulars: in vivo. The method in brief: as §1
A short description of series [8]: Cmax in Sprague-Dawley rat at 10 mg/kg, po by LC-MS/MS analysis. It is filed as ADME, organism-based. The arrangement: dose 10 mg/kg, route oral. The note with it: in vivo. The essentials:
as §1

Series [9] addresses T3, Prostaglandin E2 receptor EP3 subtype (Homo sapiens, UniProt P43115).
T3 sequence (P43115 whole entry): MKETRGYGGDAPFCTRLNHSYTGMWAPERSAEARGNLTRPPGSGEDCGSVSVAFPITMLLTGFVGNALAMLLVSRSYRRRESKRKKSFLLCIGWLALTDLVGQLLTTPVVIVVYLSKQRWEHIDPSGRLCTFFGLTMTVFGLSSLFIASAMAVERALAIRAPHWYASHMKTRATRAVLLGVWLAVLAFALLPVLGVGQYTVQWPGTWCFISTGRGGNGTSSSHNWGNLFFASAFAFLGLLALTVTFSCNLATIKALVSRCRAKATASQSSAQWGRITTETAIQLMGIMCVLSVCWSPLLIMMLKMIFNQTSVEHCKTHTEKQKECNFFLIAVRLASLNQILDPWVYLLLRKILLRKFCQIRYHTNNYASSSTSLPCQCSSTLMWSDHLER
The experiment in a line: Binding affinity to EP3 receptor (unknown origin).

Series [10] can be described thus: Drug uptake in Sprague-Dawley rat plasma at 100 mg/kg, po qd for 4 weeks by LC-MS/MS analysis. Particulars: in vivo, 672 h. The series is classed as ADME, organism-based. The method in brief:
(§2)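 Sprague–Dawley rats with femoral fractures dosed orally for 28 days (30 mg/kg once daily, 30 mg/kg twice daily, or 100 mg/kg once daily). Subclavian-vein blood taken 30 min before dosing (trough) or 1 h after dosing on days 1, 2, 3, 7, 14, 21 and 28; plasma drug measured by LC-MS/MS.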

Series [11] concerns the target T1, Prostaglandin E2 receptor EP1 subtype. The experiment in a line: Binding affinity to EP1 receptor (unknown origin) by binding assay.
The test system of a further series is Salmonella typhimurium. The experiment in a line: Mutagenicity in Salmonella typhimurium by Ames test. The series is classed as toxicity, organism-based. Particulars: salmonella enterica subsp. enterica serovar typhimurium.
Series [12] in a line: Cmax in Sprague-Dawley rat at 30 mg/kg, po by LC-MS/MS analysis. The series is classed as ADME, organism-based. The arrangement: dose 30 mg/kg, route oral. The note with it: in vivo. The essentials: as §1
The subject of series [13] is Rattus norvegicus. The series is described as follows: Osteogenic activity in Sprague-Dawley rat drill-hole femoral fracture model assessed as callus formation at 100 mg/kg, po qd for 28 days. The series is classed as functional, organism-based. Particulars: in the assay text read “closed” for “drill-hole”. The method in brief:
(§3)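 Closed mid-diaphyseal femur fracture in 8-week-old Sprague–Dawley rats under ip pentobarbital (50 mg/kg). Medial parapatellar arthrotomy, 1 mm drill hole at intercondylar fossa, 21-gauge needle inserted through the medullary canal, fracture by three-point bending. Oral drug or 0.5% MC vehicle given for 28 days. Radiographs at 0, 7, 14, 21, 28 days; outer hard callus area traced by image analysis.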

The subject of series [14] is Rattus norvegicus. The series is described as follows: Osteogenic activity in Sprague-Dawley rat drill-hole femoral fracture model assessed as callus formation at 30 mg/kg, po qd for 28 days. It is filed as functional, organism-based. The note with it: in the assay text read “closed” for “drill-hole”. The method in brief: as §3
A short description of series [15]: Cmax in Sprague-Dawley rat at 100 mg/kg, po by LC-MS/MS analysis. Particulars: in vivo. It is filed as ADME, organism-based. Details: dose 100 mg/kg, route oral. The essentials: as §1
In series [16] the test system is Rattus norvegicus. The series is described as follows: Osteogenic activity in Sprague-Dawley rat drill-hole femoral fracture model assessed as callus formation at 30 mg/kg, po bid for 28 days. It is filed as functional, organism-based. Particulars: in the assay text read “closed” for “drill-hole”. The method in brief:
as §3

The nature of series [17]: Drug uptake in Sprague-Dawley rat plasma at 30 mg/kg, po qd for 4 weeks by LC-MS/MS analysis. The note with it: in vivo, 672 h. It is filed as ADME, organism-based. The method in brief: as §2
In series [18] the target is Prostaglandin E2 receptor EP4 subtype (Homo sapiens, UniProt P35408). The experiment in a line: Binding affinity to EP4 receptor (unknown origin).
Prostaglandin E2 receptor EP4 subtype, sequence (P35408 whole entry): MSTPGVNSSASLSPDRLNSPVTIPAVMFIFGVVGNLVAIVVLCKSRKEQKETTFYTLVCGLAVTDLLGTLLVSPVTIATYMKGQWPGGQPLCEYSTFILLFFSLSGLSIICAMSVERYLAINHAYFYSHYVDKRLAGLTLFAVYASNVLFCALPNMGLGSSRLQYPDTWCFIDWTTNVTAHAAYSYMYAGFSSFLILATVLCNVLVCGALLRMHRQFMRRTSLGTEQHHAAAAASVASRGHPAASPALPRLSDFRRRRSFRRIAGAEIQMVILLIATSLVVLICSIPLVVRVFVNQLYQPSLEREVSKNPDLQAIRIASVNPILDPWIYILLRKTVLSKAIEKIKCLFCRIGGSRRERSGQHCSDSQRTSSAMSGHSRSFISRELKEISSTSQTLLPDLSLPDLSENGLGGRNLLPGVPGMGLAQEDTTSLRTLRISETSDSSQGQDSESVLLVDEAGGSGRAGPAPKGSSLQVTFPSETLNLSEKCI
The nature of series [19]: Drug uptake in Sprague-Dawley rat plasma at 100 mg/kg, po after 24 hrs by LC-MS/MS analysis. The series is classed as ADME, organism-based. The note with it: in vivo. The method in brief: as §1
Series [20] is described as follows: Oral bioavailability in Sprague-Dawley rat at 10 to 100 mg/kg by LC-MS/MS analysis. The series is classed as ADME, organism-based. Particulars: in vivo.
Series [21] can be described thus: Protein binding in Sprague-Dawley rat plasma at 10 to 100 mg/kg, po by LC-MS/MS analysis. It is filed as ADME, organism-based. The note with it: read-out: PPB (converted).
Series [22] has as its target Prostaglandin E2 receptor EP2 subtype (Homo sapiens, UniProt P43116). The series is described as follows: Binding affinity to EP2 receptor (unknown origin).
Series [23] can be described thus: Drug uptake in Sprague-Dawley rat plasma at 30 mg/kg, po bid for 4 weeks by LC-MS/MS analysis. The series is classed as ADME, organism-based. The note with it: in vivo, 672 h. The method in brief:
as §2

Each structure is given as a SMILES string. Activity calls are given as the source filed them. The calls are words filed in the database; no cut-off is given here. A value given as a limit tells only on which side of the number the result lay.

Prostaglandin E2 receptor EP2 subtype, sequence (P43116 whole entry): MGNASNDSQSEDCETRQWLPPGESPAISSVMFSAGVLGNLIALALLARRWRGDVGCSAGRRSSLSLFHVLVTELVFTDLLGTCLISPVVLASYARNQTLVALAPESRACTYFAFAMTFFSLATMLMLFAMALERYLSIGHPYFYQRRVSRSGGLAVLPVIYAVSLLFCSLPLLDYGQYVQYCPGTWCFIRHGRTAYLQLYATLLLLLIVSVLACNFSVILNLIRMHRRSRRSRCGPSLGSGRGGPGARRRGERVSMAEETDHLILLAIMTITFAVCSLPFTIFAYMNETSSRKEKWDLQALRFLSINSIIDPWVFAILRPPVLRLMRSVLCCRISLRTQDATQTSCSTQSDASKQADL

As a reminder, the IC50 is the concentration that inhibits the measured activity by half. Lower therefore signals greater potency in that assay. As a reminder, the CLint scaled is the capacity of the preparation to metabolise the compound, expressed as a volume cleared per time. `O=C(O)c1csc(-n2nc(C3=CCCCO3)c3ccc(C(F)(F)F)cc32)n1` displayed an IC50 in series [1] of 0.7 nM. Besides, in [2], the Papp was found to be 39 ×10⁻⁶ cm/s. Also, the CLint scaled in series [3] was 232 mL/min/kg; in series [4], 146 mL/min/kg.
Broadly, the inhibition is the percentage by which the read-out fell short of the control. Read a high inhibition as a response far below the control. The molecule `O=C(O)c1csc(-n2nc(-c3ccccc3)c3ccc(N4CCCC4)nc32)n1` yielded an inhibition in series [5] of 11%.
The Cmax is the maximum level reached in the sampled fluid or tissue. With `O=C(O)c1csc(-n2nc(-c3ccccc3)c3ccc(C(F)(F)F)cc32)n1`, in the series with Rattus norvegicus [6], the AUC was 9.27 microM/L.hr. The same molecule returned a Cmax in [7] of 5.34 µM.
As usually defined, the Ki is the equilibrium dissociation constant of an inhibitor or competing ligand from its target. A higher Ki goes with lower affinity. Usually bioavailability stands for the share of a dose that reaches the circulation, judged against a reference dose that is usually intravenous. A high value points to good availability. Regarding `O=C(O)c1csc(-n2nc(-c3ccccc3)c3ccc(C(F)(F)F)nc32)n1`, half-maximal inhibition in series [1] (IC50) was put at 0.3 nM. Besides, the Cmax in series [8] turned out to be 24.8 µM; in series [12], 75.1 µM; in series [15], 179 µM; in [7], 2.62 µM. In addition, the inhibition constant Ki was greater than 5000 nM in series [9], 8.7 nM in series [11], greater than 2700 nM in series [18] and greater than 8700 nM in series [22]. For the same molecule, the Drug uptake entry in series [10], in series [17], in series [19] and in [23] was “Active” in each case. For the same molecule, the Activity entry with Salmonella typhimurium is “Non-Toxic”. The result in the series with Rattus norvegicus [13], in the series on Rattus norvegicus [14] and in the series on Rattus norvegicus [16] was Active. In addition, in [2], the Papp is 23.5 ×10⁻⁶ cm/s. This molecule also yielded an AUC in the series with Rattus norvegicus [6] of 5.71 microM/L.hr. For the same molecule, the bioavailability in [20] stood at 26%. The fraction unbound in [21] was 0.026. Also, the CLint scaled in [3] was determined as 94 mL/min/kg; in series [4] it was 70 mL/min/kg.
Molecule `O=C(O)c1csc(-n2nc(-c3ccccc3)c3ncc(C(F)(F)F)cc32)n1` came in with an IC50 in series [1] of 12 nM.
On the same count and under the same terms, the value for `CN(C)c1ccc2c(-c3ccccc3)nn(-c3nc(C(=O)O)cs3)c2n1` was 12 nM.
Regarding `O=C(O)c1csc(Cn2nc(-c3ccccc3)c3ccc(C(F)(F)F)cc32)n1`, in [1], the half-inhibitory concentration (IC50) came out at 12 nM. Also, the Papp in series [2] turned out to be 19.7 ×10⁻⁶ cm/s. For the same molecule, the intrinsic metabolic clearance (CLint scaled) in series [3] stood at 111 mL/min/kg; in [4], 48 mL/min/kg.
In [1], `O=C(O)c1csc(-n2nc(-c3ccccc3)c3ccc(N4CCC4)nc32)n1` had an IC50 of 40 nM.
